Compound activity (PubChem BioAssay)
Calpain2 inh: inhibitors of pig calpain II, primary screen, biochemical, fluorogenic peptide substrate, 1536-well. purified calpain II, 30 min. inhibition, % at 16 µM. actives 0.37% (n = 220,000). AID 1236, 2008;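 active means inhibition above about 50%, limit read from the data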
PKD1 inh: inhibitors of human PKD1 kinase, biochemical, fluorescence polarization; PKD1 kinase fluorescence polarization assay; inhibition, % (no concentration beside the values); actives 0.056% (n = 200,000); in the data active means inhibition above about 50%
MDM2 E3 inh: MDM2-luciferase reporter signal enhancers, primary screen, MDM2 E3 ligase inhibitor project, cell-based, luminescence, 1536-well; signal enhancement, % at 5 µM; cell-based MDM2 ubiquitination luciferase reporter, 2 h; 0 = plate control, 100 = twice control, blank-subtracted; E3 ubiquitin-protein ligase Mdm2 (Homo sapiens), Q00987; actives 0.11% (n = 210,000);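 active means signal enhancement of 30% or more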;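 further: luminescence tracks abundance of the self-degrading MDM2-luciferase fusion protein; higher signal means inhibition of MDM2 E3 ligase activity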
Target sequence (Q00987 whole entry, looked up, the tested form may be a part): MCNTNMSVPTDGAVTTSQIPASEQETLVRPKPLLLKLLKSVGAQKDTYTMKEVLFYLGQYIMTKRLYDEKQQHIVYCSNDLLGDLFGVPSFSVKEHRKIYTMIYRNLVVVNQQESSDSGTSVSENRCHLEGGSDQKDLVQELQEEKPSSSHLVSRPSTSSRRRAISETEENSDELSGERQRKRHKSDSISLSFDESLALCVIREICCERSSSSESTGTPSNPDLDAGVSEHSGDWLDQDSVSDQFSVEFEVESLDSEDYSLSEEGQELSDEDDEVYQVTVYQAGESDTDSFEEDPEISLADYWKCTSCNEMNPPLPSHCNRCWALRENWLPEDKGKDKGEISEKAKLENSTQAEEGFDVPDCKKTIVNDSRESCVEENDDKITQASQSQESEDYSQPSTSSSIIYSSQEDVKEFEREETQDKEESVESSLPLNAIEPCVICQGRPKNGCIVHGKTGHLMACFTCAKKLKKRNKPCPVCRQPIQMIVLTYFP
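Material: Stable MDM2–luciferase fusion reporter cells | Amount: 2000 cells seeded into each well | Dosing: One concentration, 5 µM, with 0.2% DMSO | Incubation: 4 h cell settling then 2 h compound exposure, 37 °C | Measured by: Luciferase luminescence | Read-out basis: % enhancement relative to plate controls after blank subtraction | Benchmarks: Control and blank well means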
Cl transport mod: KCC2 cotransporter modulators, thallium flux, primary screen, cell-based, HEK293 KCC2, FluoZin-2 fluorescence, MLSMR; Solute carrier family 12 member 5 (Homo sapiens), Q9H2X9; KCC2 cells, thallium flux FluoZin-2 fluorescence; B-score of Tl+ flux slope (higher = more flux/activation; lower = inhibition) at 10 µM; actives 2.2% (n = 190,000);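 active means thallium flux slope and its plate-corrected score both differing from the plate sample mean at a set confidence after two filtering rounds, in either direction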;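 further: slope of fluorescence scaled to starting intensity during 10 to 20 s after thallium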
ROMK primary: ROMK potassium channel modulators, primary screen, cell-based, thallium flux, MLSMR library. B-score at 10 µM. ATP-sensitive inward rectifier potassium channel 1 (Homo sapiens), P48048. actives 2% (n = 130,000). Tet-inducible ROMK, thallium flux fluorescence; actives lie on both sides;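 active means signal ratio slope over the read window, or its plate-corrected B-score, at least 3 SD from the plate mean, either direction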;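 further: B-score of the F/F0 ratio slope over 7 to 12 s after thallium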
Arbovirus anti: antivirals against arbovirus infection, primary screen, cell-based, full library, 10K replicate subset; arbovirus infection cell-based antiviral screen; inhibition, % at 10 µM; actives 0.37% (n = 200,000); in the data active means inhibition above about 30%
Starred values were filed as active, the others as inactive; / = not tested or not shown. The list is not random: actives were taken first. Their share in the collection is about 3.7%.

SMILES	Calpain2 inh	PKD1 inh	MDM2 E3 inh	Cl transport mod	ROMK primary	Arbovirus anti
O=C(Nc1cccnc1)c1cc(-c2ccccc2)on1	-8	-1	/	-0.72	3.5*	-7
O=C(CSc1ccc2nnc(-c3ccccn3)n2n1)Nc1nccs1	-2	-4	-1	1.3	-0.74	5
COc1ccc(C)cc1C1=Nc2ccccc2C1(C)C	-8	-16	30*	-0.062	/	-2
O=C1c2cccc(O)c2C(=O)c2c(O)cccc21	-3	1	/	0.4	/	-10
CNC(=S)N/N=C(\C)c1ccc(C)c(C)c1	3	-10	6	5.1*	/	-2
CCOC(=O)c1sc(SC)c2c1CCCC2=O	8	/	-12	-2	/	/
O=[N+]([O-])c1ccc(-c2cn(-c3ccc(Cl)cc3)c(=S)[nH]2)cc1	33	-7	-17	3.7*	/	-5
COc1ccc(C2C(C(=O)c3ccccc3)N3c4ccccc4C=CC3C2[N+](=O)[O-])cc1 (stereo unspecified)	-89	-2	-15	0.39	-3.7*	-5
COc1ccc(Cn2c(C)c(C)c(C#N)c2NC(=O)Nc2cccc(Cl)c2)cc1	15	-1	-24	0.4	/	79*
Cc1ccccc1Cc1c(C)nc2c(C(=O)N3CCN(Cc4ccc5c(c4)OCO5)CC3)cnn2c1C	/	2	/	-1.2	-5.3*	/
CCCN(CCC)C(=O)CSc1nc2c(sc(=S)n2-c2ccc(OCC)cc2)c(=O)[nH]1	17	0	-8	-2.1	-1.1	42*
O=C(O)Cc1nc(-c2cccnc2)sc1-c1ccc(Br)cc1	-20	/	-12	/	/	/
Cc1ccccc1NC(=O)C(Cl)=C(Cl)Cl	6	-5	-3	0.75	-0.18	-21
COc1ccccc1N1CCN(CC(=O)Nc2cc(C)nn2-c2nc(C)cc(C)n2)CC1	/	/	/	/	/	-14
O=C(c1cc2cc([N+](=O)[O-])ccc2s1)N1CCCCC1	55*	0	-1	-0.7	-0.2	-4
COC(=O)c1ccccc1NC(=O)CN1CCC(C)CC1	-3	-10	-16	1.3	/	3
O=C(Nc1ccccc1-c1nnn(CC(=O)N2CCc3ccccc3C2)n1)C1CCC1	26	-2	-16	/	-0.085	-9
S=c1[nH]nc(-c2ccco2)n1/N=C/c1cccs1	10	-7	-1	2.3	0.59	4
O=C(C1CC1)N1CCc2cc(Br)cc(S(=O)(=O)NC3CCCCC3)c21	53*	-2	-5	-0.68	/	4
COc1ccc(CNCC(=O)Nc2ccccc2-n2cccc2)cc1	-17	-5	-2	-0.45	1.5	-8
CC1CC(C)(C)CC2(C1)NC(=O)N(CC(=O)NCCc1c[nH]c3ccccc13)C2=O (stereo unspecified)	15	-6	-8	0.0077	-0.015	32*
CC(C)C1Cc2c(sc3[nH]c(=S)n(Cc4ccccc4)c(=O)c23)CO1 (stereo unspecified)	-43	2	-17	19*	9.3*	-19
Cc1cccc2cc(C#N)c(N3CCC(O)CC3)nc12	-213	4	-13	-2.1	-0.083	-12
Cc1ccc(N(C(=O)CCl)C(C(=O)NC2CCCCC2)c2cccnc2)cc1C (stereo unspecified)	102*	-1	-6	0.22	-3.5	-29
CCN1C(=O)/C(=C\c2cn(-c3ccccc3)nc2-c2cccnc2)SC1=S	51*	-2	-12	-0.0029	-0.26	-1
SMILES	Calpain2 inh	PKD1 inh	MDM2 E3 inh	Cl transport mod	ROMK primary	Arbovirus anti
O=C(NNC(=O)C1[C@H]2CCCC[C@@H]12)Nc1cccc2ccccc12 (stereo partly specified)	10	/	-7	-1.3	/	/
COC(=O)CCCNC(=O)c1ccccn1	-13	8	-19	0.057	1.4	8
C=CCc1cccc2cc(C(=O)Nc3ccccc3C(=O)O)c(=O)oc12	-22	0	-7	-1.1	-1.3	32*
Cc1cccc2c1c1ccc3c(c1n2C)C(=O)C=CC3=O	-45	/	54*	0.055	/	/
CC(Oc1ccc(Cl)cc1Cl)C(=O)NC(=S)N1CCc2ccccc21 (stereo unspecified)	-6	-5	0	44*	/	-30
c1ccc(CN2CCC(N3CCN(Cc4ccc5c(c4)OCO5)CC3)CC2)cc1	-10	/	/	0.0012	/	/
Cc1ccc(NCc2nnc(SCC(=O)N(Cc3ccccc3)C(C)(C)C)o2)c(C)c1	60*	-2	-15	-0.72	/	-15
FC(F)(F)c1cccc(NC(=S)Nc2ccc(Cl)cc2Cl)c1	-7	1	-14	4.5*	/	-28
C[n+]1nc(Nc2cccc3ccccc23)sc1-c1ccc(C(=O)O)cc1	-27	/	17	-1.5	/	/
COc1ccc(C(C)=O)cc1COC(=O)c1cnc(Cl)c(Cl)c1	26	-4	-3	-1.8	-2.1	5
Cc1c(C(=O)NN2CCOCC2)oc2c1ccc1ccccc12	-16	-10	-1	-2.1	0.32	6
COc1ccc(-n2c(COc3cccc4cccnc34)nnc2SCC(=O)O)cc1	12	2	-23	0.23	0.38	3
c1ccc(CSc2nnc(-c3cccnc3)o2)cc1	8	-2	/	-0.057	/	-16
O=S(=O)(c1ccc(F)cc1)N1CCCN(c2nccc(C(F)(F)F)n2)CC1	17	/	-5	0.46	0.23	/
CCN(CC)CC1CCCCN1CC(=O)N1c2ccccc2C(=O)Nc2cccnc21 (stereo unspecified)	18	/	/	-0.41	/	6
O=C(c1coc(=O)c(Br)c1)N1CCCc2ccccc21	/	-1	-31	/	-0.79	32*
Cc1ccc(C(=O)NCCCNc2ccccc2[N+](=O)[O-])cc1	51*	1	15	-2.4	-0.81	-4
O=C(CSc1nc(C2CCCCC2)n(-c2ccccc2)n1)NCC(F)(F)F	32	4	/	-0.62	-1.6	-7
O=c1c(-c2nc3ccccc3o2)c2oc3ccccc3n2c2ccccc12	-450	-8	-18	-1.4	/	-2
Cn1nc(-c2ccccc2)c(N2CCCCC2)cc1=O	16	-5	-7	-0.091	0.019	-12
Cc1c(N2C(=O)/C(=C/c3cccc4ccccc34)SC2=S)c(=O)n(-c2ccccc2)n1C	/	5	/	-6.8*	/	/
